High-throughput results: PubChem BioAssay, Johns Hopkins Ion Channel Center
Shown are actives, neighbours in structure and some others; about 4.1% of the full set was active somewhere.
MrgX1 agonist – activates human MrgX1 receptor signaling; MrgX1-HEK293 cells, Fluo-4 calcium fluorescence, agonist mode; hits give high values; B-score at 10 µM; actives 0.44% (n = 310,000); AID 588627;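 active means calcium response B-score plate-corrected fluorescence ratio at least 3 library SD, with starting fluorescence B-score inside 5 SD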
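System: HEK293 cells stably expressing human MrgX1 receptor; Dosing: test compound in the initial addition of three; Schedule: overnight plating, then 30 min 37 °C plus 30 min room-temperature dye loading; Detection: kinetic calcium dye fluorescence, Fluo-4 NW; Controls: per-plate positive and negative controls for Z′ factor.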
Kir21 block – blocks the mouse Kir2.1 inward-rectifier potassium channel; AID 1672; B-score at 10 µM; actives 0.85% (n = 310,000); HEK293-Kir2.1, FluxOR thallium flux fluorescence; hits give low values;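 active means fluorescence ratio B-score at or below minus 3 SD of library scores, with starting-brightness B-score within 2 SD, cut at about -4.2 in these data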;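 further: channel flux triggered by added potassium and thallium sulfate stimulus; B-score of peak minus minimum fluorescence over baseline after thallium stimulus; more negative B-score means stronger Kir2.1 block with less thallium influx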
Target sequence (P35561 whole entry, looked up): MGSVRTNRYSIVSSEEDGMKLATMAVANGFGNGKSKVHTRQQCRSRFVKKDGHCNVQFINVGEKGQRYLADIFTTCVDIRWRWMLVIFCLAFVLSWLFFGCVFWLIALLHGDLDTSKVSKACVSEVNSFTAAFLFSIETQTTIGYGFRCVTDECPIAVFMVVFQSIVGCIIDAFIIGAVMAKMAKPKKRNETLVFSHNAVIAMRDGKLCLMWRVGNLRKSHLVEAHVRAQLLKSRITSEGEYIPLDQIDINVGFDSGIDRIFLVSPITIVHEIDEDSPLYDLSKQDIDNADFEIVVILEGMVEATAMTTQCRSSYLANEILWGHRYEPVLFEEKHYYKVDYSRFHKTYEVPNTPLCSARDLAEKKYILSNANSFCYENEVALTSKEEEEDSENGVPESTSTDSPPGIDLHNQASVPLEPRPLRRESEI
MrgX1 antagonist – antagonists of human MrgX1 receptor. actives 1.3% (n = 310,000). MRGX1-HEK293 calcium flux, Fluo-4, BAM8-22 antagonism; hits give low values. B-score at 10 µM;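 active means calcium-response B-score plate-corrected more than 3 library SD below zero, starting fluorescence within 5 deviations, no agonist response on first addition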;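 further: peak minus trough fluorescence over baseline after final BAM8-22 challenge near maximal dose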
RGS4 inh – human RGS4 inhibition | actives 0.45% (n = 310,000) | B-score at 10 µM | HEK293 M3R/RGS4 inducible, Fluo-4 calcium flux; hits give high values; triggered by carbachol at its EC20 | P49798;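 active means B-score, a plate-corrected calcium signal, over three deviations above library mean, with baseline fluorescence within five deviations of library mean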;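 further: RGS4 expression induced by doxycycline in cells with stable M3 receptor; B-score is computed from the integrated fluorescence ratio over baseline after carbachol; higher B-score means a larger calcium signal and so more RGS4 inhibition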
Target sequence (P49798 whole entry, looked up): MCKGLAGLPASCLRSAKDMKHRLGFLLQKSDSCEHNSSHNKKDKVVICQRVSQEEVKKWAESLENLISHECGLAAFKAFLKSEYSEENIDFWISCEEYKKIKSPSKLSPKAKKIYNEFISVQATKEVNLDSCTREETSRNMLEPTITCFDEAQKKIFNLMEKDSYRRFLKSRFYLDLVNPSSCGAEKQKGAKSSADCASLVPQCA
RGS4 act – potentiators or activators of RGS4; HEK293 M3R/inducible RGS4, carbachol calcium flux Fluo4; hits give low values; B-score at 10 µM; actives 0.92% (n = 310,000); AID 463111;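 active means B-score of the integrated calcium signal more than 4 SD below the library mean, with starting fluorescence not abnormally high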;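 further: negative B-score means reduced calcium response which marks RGS4 activation or potentiation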
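Reagent: ECmax carbachol challenge; Test system: M3R-expressing HEK293 line, RGS4 induced by doxycycline; Schedule: overnight RGS4 induction, 30 min dye load 37 °C, 20 min compound RT; Detection: calcium dye Fluo4 fluorescence; Read-out: Agonist-evoked peak-minus-minimum fluorescence over baseline, integrated ratio, B score.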
MrgX1 allo act – allosterically activates human MrgX1 receptor signaling; Q96LB2; B-score at 10 µM; AID 588675; actives 0.63% (n = 310,000); MrgX1-HEK293, Fluo-4 calcium flux, FDSS; hits give high values;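 active means plate-corrected calcium response at least 3 library SD above typical, normal starting fluorescence, not activating the receptor alone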;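 further: compound read alongside a low EC10 to EC30 dose of BAM8-22 agonist; peak minus trough fluorescence over baseline measured at the second addition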
Active calls of the source: *; i = inactive; . = not tested or not shown.

SMILES | MrgX1 agonist | Kir21 block | MrgX1 antagonist | RGS4 inh | RGS4 act | MrgX1 allo act
S=C(NCCC(c1ccccc1)c1ccccc1)Nc1ccc(Cl)cc1 | i | 1.8 | i | i | -7.9* | i
COc1ccc(N=C2NC(=O)/C(=C/c3ccc(O)c(OC)c3)S2)cc1 | i | -1.2 | i | i | i | i
Fc1ccc(CNc2nc(-c3cccnc3)nc3ccccc23)cc1 | 35* | 1.9 | i | i | -7.1* | i
CC(C)CCC(CCNCc1ccccn1)c1ccc2c(c1)OCO2 (centres undefined) | i | -7.2* | i | i | i | i
CC(C)(Oc1ccc(Cl)cc1)C(=O)NCC(c1cccs1)N1CCOCC1 (centres undefined) | i | -0.65 | i | i | i | i
OCCC1CN(Cc2cccc3nonc23)CCN1Cc1ccsc1 (centres undefined) | i | 0.11 | i | i | i | i
N#CCCN(C(=O)COC(=O)C1=NNC(=O)CC1)c1ccccc1 | i | 1.8 | i | i | i | i
O=C(CSc1cccc[n+]1[O-])Nc1cc([N+](=O)[O-])ccc1Cl | i | 0.58 | i | i | i | i
C[N+](C)(C)CCOC(=O)C1(c2ccccc2)CCCC1 | i | -0.23 | i | i | -8.2* | i
CC(=O)c1cc2c(cc1NC(=O)CSc1nc3ccc(C)cc3[nH]1)OCO2 | i | 0.2 | i | i | i | i
O=C1CC(c2ccccc2)CC(=O)N1c1ccccc1 | i | 0.9 | i | i | i | i
COC(=O)c1ccc(NC(=S)NC2CCCCC2)cc1 | i | -0.08 | i | i | i | i
CCN(CC)CCCNC(=O)c1ccc(N2CCCCC2)c(NS(=O)(=O)c2ccc(C)cc2)c1 | 27* | 0.49 | i | i | i | i
Cc1ccc(-n2c(SCC(N)=O)nnc2-c2ccc(S(=O)(=O)N3CCCCC3)cc2)c(C)c1 | i | -0.5 | i | i | -7.1* | i
O=S(=O)(Nc1ccc2c(c1)nc1n2CCN(Cc2ccccc2)C1)c1ccccc1 | i | 0.31 | i | i | i | i
COc1ccc(-c2noc(CCC(=O)N3CCN(Cc4ccccc4)CC3)n2)cc1 | i | -0.43 | -5.3* | i | i | i
O=C(C1CC1)N1CCC(Oc2cccc(C(=O)N3CCCCC3CCO)c2)CC1 (centres undefined) | i | -1.4 | i | i | i | i
N#CC1=C(N)Oc2ccc3ccc(O)cc3c2C1c1ccsc1 (centres undefined) | . | -5* | . | i | i | .
CCN(CC)S(=O)(=O)c1cccc(C(=O)/C=C2/N(C)c3ccccc3C2(C)C)c1 | i | -0.02 | i | i | -7* | i
C=CC[n+]1c(/C=C2\C=Cc3cc(C)ccc3N2CC)ccc2ccccc21 | i | -6.5* | i | i | i | i
CC(/C=N/NC(=O)c1ccccc1F)c1ccccc1 (centres undefined) | i | 0.45 | i | i | i | i
CC(C)CN(C(=O)c1nn(C)c(=O)c2ccccc12)c1nc2ccccc2s1 | i | 0.31 | i | i | i | 7*
CCOC(=O)C1=C(C)N=C2SCCC(=O)N2[C@@H]1c1cccs1 | i | -4.3* | i | i | i | i
CCCCn1c(=O)c2ccccc2n2c(=S)[nH]nc12 | i | 0.88 | -5.4* | i | i | i
O=C(CN1C(=O)/C(=C\c2cccc(Cl)c2)Oc2ccccc21)N1CCN(c2ccccn2)CC1 | i | -0.2 | i | i | i | i
SMILES | MrgX1 agonist | Kir21 block | MrgX1 antagonist | RGS4 inh | RGS4 act | MrgX1 allo act
Cc1cc(=O)[nH]c(N/N=C/c2ccco2)n1 | i | 3.1 | i | i | i | i
CCOC(=O)c1cc(CC)sc1NC(=O)c1cc([N+](=O)[O-])ccc1N1CCOCC1 | i | 1.7 | i | i | i | i
Cc1ccc(N=Cc2cc(Cl)cc(Cl)c2O)nc1 | i | 0.14 | i | i | i | 7.6*
CCOC(=O)c1nc2nc(C)c(Cl)c(=O)n2[nH]1 | i | . | i | . | . | i
Cc1ccccc1CN1CCN(C(=O)c2cc(-c3ccncc3)nc3ccccc23)CC1 | i | -0.64 | i | i | -7.1* | i
C=CCn1c(O)c(N=NC(=S)Nc2cccc(OC)c2)c2ccccc21 | i | -1.9 | i | i | i | i
C=CC[n+]1c(-c2ccc(OCC)cc2)csc1NNC(=O)Nc1ccccc1 | i | 0.66 | -6.2* | i | i | i
CN1CCN(CCCOc2ccc(-c3ccccc3)cc2)CC1 | i | -2.2 | i | i | -9.3* | i
CCCCNCCOCCOc1ccccc1-c1ccccc1 | i | -10* | i | i | i | i
N#CC1=C(N)n2c(s/c(=C\c3cccs3)c2=O)=C(C#N)C1c1cccs1 (centres undefined) | i | 1.2 | -7.4* | i | i | i
Cc1ccccc1C(=O)NNC(=O)C1CCN(c2ncccn2)CC1 | i | 0.5 | i | i | i | i
CC(=N\NC(=O)c1ccccc1)/C(=N/O)C(=O)Nc1ccccc1 | i | -0.36 | i | i | i | i
O=C(CSCc1cccc(Br)c1)N/N=C/c1ccc2c(c1)OCO2 | i | -0.08 | -5.4* | i | i | i
O=[N+]([O-])c1cc([N+](=O)[O-])c(Oc2c(F)ccc(F)c2F)cc1NN1CCCCC1 | i | -0.09 | i | i | -7.2* | i
CN1/C(=C\C(=O)Nc2cccc(Cl)c2)C(C)(C)c2ccccc21 | i | 0.41 | i | i | i | i
C#CCOCCOCCOCCNc1nc(N2CCN(C(=O)CCCCCCCCCCNC(=O)[C@H]([C@@H](C)CC)n3cc(CCCCN=C(N)N)nn3)CC2)nc(N2CCN(C(=O)CCCCCCCCCCNC(=O)[C@H](CO)n3cc(CCCCCN)nn3)CC2)n1 | 151* | . | i | . | . | i
COC(=O)c1ccccc1NC(=O)CN(C)Cc1ccccc1 | i | -1.6 | i | i | i | i
Cc1oc2ccc(OS(C)(=O)=O)cc2c1C(=O)OC(C)C | i | -1 | i | i | i | i
